Measurements published in ChEMBL document CHEMBL1156133, “Losartan-antioxidant hybrids: novel molecules for the prevention of hypertension-induced cardiovascular damage” (J Med Chem, 2009).
Calls of active or inactive are those of the source. The rule behind the calls is not given here.

How the values were obtained:
Rattus norvegicus [1] = test: Antihypertensive activity in Wistar rat assessed as normalization of L-NAME-induced fibronectin content in vessel walls at 30 mg/kg/day, po for 4 weeks in presence of losartan; type: functional, organism-based
In short: (§1)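 Male Wistar rats on L-NAME in drinking water (20 mg/kg/day) for 8 weeks, treatments in drinking water for the last 4 weeks. Thoracic aorta lysates run on SDS-PAGE and Western blotted for collagen type I, fibronectin or HNE-lysine, with β-tubulin as loading control; ECL detection, densitometry. Expressed as percent of basal; mean ± SEM of 10 experiments.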

Rattus norvegicus [2] = test: Antihypertensive activity in L-NAME-induced Wistar rat assessed as decrease in blood glucose level at 30 mg/kg/day, po for last 4 weeks measured after 8 weeks; type: functional
In short: (§2)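 Two-month-old male Wistar rats given L-NAME in drinking water (20 mg/kg/day) for 8 weeks. From week 4, treatment is given daily in drinking water during 12.00–18.00 h, at the dose stated in the line. Ten rats per group. Sacrificed under halothane between 9.00 and 10.00 h. Serum is measured on an automatic analyzer. Mean ± SEM, nonparametric statistics.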

Rattus norvegicus [3] = test: Antihypertensive activity in Wistar rat assessed as normalization of L-NAME-induced aorta thickness at 10 mg/kg/day, po for 4 weeks; type: functional, organism-based
In short: (§3)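 L-NAME (20 mg/kg/day, drinking water, 8 weeks) hypertensive two-month-old male Wistar rats; treatments in drinking water daily for the last 4 weeks. Systolic pressure by tail-cuff in conscious animals. At sacrifice heart weighed (corrected to body weight); aortic rings from descending thoracic aorta, formaldehyde-flushed, media thickness by planimetry. Mean ± SEM of 10 rats.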

Rattus norvegicus [4] = test: Antihypertensive activity in Wistar rat assessed as normalization of L-NAME-induced systolic blood pressure at 30 mg/kg/day, po for 4 weeks; type: functional, organism-based; details: Artery; in short: as §3
Rattus norvegicus [5] = test: Antihypertensive activity in L-NAME-induced Wistar rat assessed as decrease in blood LDH level at 30 mg/kg/day, po for last 4 weeks measured after 8 weeks; type: functional; in short: as §2
Rattus norvegicus [6] = test: Antihypertensive activity in Wistar rat assessed as normalization of L-NAME-induced heart weight at 30 mg/kg/day, po for 4 weeks in presence of L-NAME; type: functional, organism-based; in short: as §3
Rattus norvegicus [7] = test: Antihypertensive activity in L-NAME-induced Wistar rat assessed as decrease in blood […] level at 30 mg/kg/day, po for last 4 weeks measured after 8 weeks; type: functional; in short: as §2
Rattus norvegicus [8] = test: Antihypertensive activity in Wistar rat assessed as normalization of L-NAME-induced HNE-lysine accumulation in vessel walls at 30 mg/kg/day, po for 4 weeks in presence of losartan; type: functional, organism-based; in short: as §1
Rattus norvegicus [9] = test: Antihypertensive activity in Wistar rat assessed as normalization of L-NAME-induced collagen 1 level in vessel walls at 30 mg/kg/day, po for 4 weeks in presence of losartan; type: functional, organism-based; in short: as §1
Rattus norvegicus [10] = test: Antihypertensive activity in L-NAME-induced Wistar rat assessed as decrease in blood creatinine level at 30 mg/kg/day, po for last 4 weeks measured after 8 weeks; type: functional; in short: as §2
Rattus norvegicus [11] = test: Antihypertensive activity in L-NAME-induced Wistar rat assessed as decrease in blood calcium level at 30 mg/kg/day, po for last 4 weeks measured after 8 weeks; type: functional; in short: as §2
Rattus norvegicus [12] = test: Antihypertensive activity in L-NAME-induced Wistar rat assessed as decrease in blood Na+ level at 30 mg/kg/day, po for last 4 weeks measured after 8 weeks; type: functional; in short: as §2
Rattus norvegicus [13] = test: Antihypertensive activity in L-NAME-induced Wistar rat assessed as decrease in blood triglyceride level at 30 mg/kg/day, po for last 4 weeks measured after 8 weeks; type: functional; in short: as §2
[14] = Antioxidant activity assessed as inhibition of oxidation of chromogen (ABTS) measured per mmol/L of product by total antioxidant assay; type: functional
In short: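 Total antioxidant status kit: inhibition of ABTS oxidation by metmyoglobin and hydrogen peroxide, followed at 600 nm absorbance; antioxidant ability proportional to absorbance reduction, expressed as mM. Compounds tested at 1 mmol/L.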

Rattus norvegicus [15] = test: Antihypertensive activity in L-NAME-induced Wistar rat assessed as decrease in blood urea level at 30 mg/kg/day, po for last 4 weeks measured after 8 weeks; type: functional; in short: as §2
Rattus norvegicus [16] = test: Antihypertensive activity in Wistar rat assessed as normalization of L-NAME-induced systolic blood pressure at 10 mg/kg/day, po for 4 weeks; type: functional, organism-based; details: Artery; in short: as §3
Rattus norvegicus [17] = test: Antihypertensive activity in L-NAME-induced Wistar rat assessed as decrease in blood ALT level at 30 mg/kg/day, po for last 4 weeks measured after 8 weeks; type: functional; in short: as §2
VSMC = test: Displacement of [125I]angiotensin II from angiotensin 2 receptor in Wistar rat VSMC cells by gamma-counter; type: cell-based; design: concentration or dose not given beside the values
In short: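 Rat aortic VSMC (collagenase-derived primary cultures, passages 3-5) resuspended in Tris-glucose-NaCl buffer pH 7.4 at 0.5 μg/μL protein; 125 μg protein incubated 45 min with 0.15 nM 125I-angiotensin II plus compound. Bound separated by centrifugation, pellet washed with cold 0.15 M NaCl, gamma counted; nonspecific binding with 10^-4 M angiotensin II.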

Rattus norvegicus [18] = test: Antihypertensive activity in L-NAME-induced Wistar rat assessed as decrease in blood cholesterol level at 30 mg/kg/day, po for last 4 weeks measured after 8 weeks; type: functional; in short: as §2
Rattus norvegicus [19] = test: Antihypertensive activity in L-NAME-induced Wistar rat assessed as decrease in blood AST level at 30 mg/kg/day, po for last 4 weeks measured after 8 weeks; type: functional; in short: as §2
Rattus norvegicus [20] = test: Antihypertensive activity in L-NAME-induced Wistar rat assessed as decrease in blood protein level at 30 mg/kg/day, po for last 4 weeks measured after 8 weeks; type: functional; in short: as §2
Rattus norvegicus [21] = test: Antihypertensive activity in Wistar rat assessed as normalization of L-NAME-induced systolic blood pressure at 20 mg/kg/day, po for 4 weeks; type: functional, organism-based; details: Artery; in short: as §3
Rattus norvegicus [22] = test: Antihypertensive activity in L-NAME-induced Wistar rat assessed as decrease in blood LDH level at 20 mg/kg/day, po for last 4 weeks measured after 8 weeks; type: functional; in short: as §2
Rattus norvegicus [23] = test: Antihypertensive activity in L-NAME-induced Wistar rat assessed as decrease in blood urea level at 20 mg/kg/day, po for last 4 weeks measured after 8 weeks; type: functional; in short: as §2
Rattus norvegicus [24] = test: Antihypertensive activity in L-NAME-induced Wistar rat assessed as decrease in blood ALT level at 20 mg/kg/day, po for last 4 weeks measured after 8 weeks; type: functional; in short: as §2
Rattus norvegicus [25] = test: Antihypertensive activity in L-NAME-induced Wistar rat assessed as decrease in blood calcium level at 20 mg/kg/day, po for last 4 weeks measured after 8 weeks; type: functional; in short: as §2
Rattus norvegicus [26] = test: Antihypertensive activity in L-NAME-induced Wistar rat assessed as decrease in blood creatinine level at 20 mg/kg/day, po for last 4 weeks measured after 8 weeks; type: functional; in short: as §2
Rattus norvegicus [27] = test: Antihypertensive activity in L-NAME-induced Wistar rat assessed as decrease in blood cholesterol level at 20 mg/kg/day, po for last 4 weeks measured after 8 weeks; type: functional; in short: as §2
Rattus norvegicus [28] = test: Antihypertensive activity in L-NAME-induced Wistar rat assessed as decrease in blood triglyceride level at 20 mg/kg/day, po for last 4 weeks measured after 8 weeks; type: functional; in short: as §2
Rattus norvegicus [29] = test: Antihypertensive activity in Wistar rat assessed as normalization of L-NAME-induced heart weight at 20 mg/kg/day, po for 4 weeks in presence of L-NAME; type: functional, organism-based; details: 28 mg/kg, in the assay text read “28 mg/kg/day” for “20 mg/kg/day”; in short: as §3
Rattus norvegicus [30] = test: Antihypertensive activity in L-NAME-induced Wistar rat assessed as decrease in blood Na+ level at 20 mg/kg/day, po for last 4 weeks measured after 8 weeks; type: functional; in short: as §2
Rattus norvegicus [31] = test: Antihypertensive activity in L-NAME-induced Wistar rat assessed as decrease in blood AST level at 20 mg/kg/day, po for last 4 weeks measured after 8 weeks; type: functional; in short: as §2
Rattus norvegicus [32] = test: Antihypertensive activity in L-NAME-induced Wistar rat assessed as decrease in blood glucose level at 20 mg/kg/day, po for last 4 weeks measured after 8 weeks; type: functional; in short: as §2
Rattus norvegicus [33] = test: Antihypertensive activity in L-NAME-induced Wistar rat assessed as decrease in blood […] level at 20 mg/kg/day, po for last 4 weeks measured after 8 weeks; type: functional; in short: as §2
Rattus norvegicus [34] = test: Antihypertensive activity in L-NAME-induced Wistar rat assessed as decrease in blood protein level at 20 mg/kg/day, po for last 4 weeks measured after 8 weeks; type: functional; in short: as §2

With `CCCCc1ncc(COC(=O)CCc2ccc(O)c(O)c2)n1Cc1ccc(-c2ccccc2-c2nnn[nH]2)cc1` the Activity (Rattus norvegicus [1]) was “Active”, the Activity (Rattus norvegicus [2]) was 149 mg/dL and the Activity (Rattus norvegicus [3]) was “inactive”. The Activity (Rattus norvegicus [4]) was “Active”, the Activity (Rattus norvegicus [5]) was 600 IU/L and the Activity (Rattus norvegicus [6]) was “Active”. The Activity (Rattus norvegicus [7]) was 4.4 mmol/L, the Activity (Rattus norvegicus [8]) was “Active” and the Activity (Rattus norvegicus [9]) was “Active”. For the same molecule, the Activity (Rattus norvegicus [10]) was 0.43 mg/dL, the Activity (Rattus norvegicus [11]) was 8.6 mg/dL and the Activity (Rattus norvegicus [12]) was 151 mmol/L. For the same molecule, the Activity (Rattus norvegicus [13]) was 60 mg/dL, the Activity [14] was 0.31 mmol/L and the Activity (Rattus norvegicus [15]) was 24 mg/dL. The Activity (Rattus norvegicus [16]) was “inactive”, the Activity (Rattus norvegicus [17]) was 25 IU/L and the Activity (VSMC) was 60%. For the same molecule, the Activity (Rattus norvegicus [18]) was 55 mg/dL, the Activity (Rattus norvegicus [19]) was 85 IU/L and the Activity (Rattus norvegicus [20]) was 4.5 g/dL.
For `CCCCc1nc(Cl)c(CO)n1Cc1ccc(-c2ccccc2-c2nnn[nH]2)cc1` [LOSARTAN], the Activity (Rattus norvegicus [21]) was “Active”, the Activity (Rattus norvegicus [3]) was “inactive” and the Activity (Rattus norvegicus [22]) was 622 IU/L. The Activity (Rattus norvegicus [23]) was 24 mg/dL, the Activity (Rattus norvegicus [24]) was 24 IU/L and the Activity (Rattus norvegicus [25]) was 8.3 mg/dL. The Activity (Rattus norvegicus [26]) was 0.42 mg/dL, the Activity (Rattus norvegicus [27]) was 48 mg/dL and the Activity (Rattus norvegicus [28]) was 65 mg/dL. The Activity [14] was 0.04 mmol/L, the Activity (Rattus norvegicus [16]) was “inactive” and the Activity (Rattus norvegicus [29]) was “Active”. The Activity (VSMC) was 53%, the Activity (Rattus norvegicus [30]) was 151 mmol/L and the Activity (Rattus norvegicus [31]) was 91 IU/L. For the same molecule, the Activity (Rattus norvegicus [32]) was 149 mg/dL, the Activity (Rattus norvegicus [33]) was 4.7 mmol/L and the Activity (Rattus norvegicus [34]) was 5 g/dL.
For `CCCCc1ncc(COC(=O)Cc2cc(C(C)(C)C)c(O)c(C(C)(C)C)c2)n1Cc1ccc(-c2ccccc2-c2nnn[nH]2)cc1`, the Activity [14] was 0.24 mmol/L and the Activity (VSMC) was 77%.
Molecule `CCCCc1ncc(COC(=O)C2(C)CCc3c(C)c(O)c(C)c(C)c3O2)n1Cc1ccc(-c2ccccc2-c2nnn[nH]2)cc1` (stereo not given) has an Activity [14] of 0.27 mmol/L and an Activity (VSMC) of 65%.
In the case of `CCCCc1nc(Cl)c(COC(=O)C2(C)CCc3c(C)c(O)c(C)c(C)c3O2)n1Cc1ccc(-c2ccccc2-c2nnn[nH]2)cc1` (stereo not given), the Activity [14] is reported as 0.25 mmol/L and the Activity (VSMC) is reported as 68%.
